Many of the other results were omitted from the sample, so hits are more common in it than they were.
T cruzi growth-1 – T. cruzi proliferation inhibition. T. cruzi beta-gal in NIH3T3, GalScreen luminescence, 90 h. 77,000 compounds, 5.9% hits. AID 624255. inhibition, % at 8.34 µM;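 active means mean inhibition above about 93%, with at least 55% of replicates each passing it, limit read from the data, passing the limit was not always enough; inconclusive means only one of those two conditions holds; inactive means neither condition holds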
KDM4C inh – inhibitors of human demethylase GASC-1 KDM4C | Q9H3R0 | GST-KDM4C 2-372, H3K9me3 peptide, LANCE TR-FRET | inhibition, % at 12.5 µM | 96,000 compounds, 0.15% hits;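 active means mean replicate inhibition above about 25%, with at least 55% of replicates also reaching it, limit read from the data, passing the limit was not always enough; inconclusive means only one of those two conditions met; inactive means neither condition met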
Target sequence (Q9H3R0 2-372 limits assumed): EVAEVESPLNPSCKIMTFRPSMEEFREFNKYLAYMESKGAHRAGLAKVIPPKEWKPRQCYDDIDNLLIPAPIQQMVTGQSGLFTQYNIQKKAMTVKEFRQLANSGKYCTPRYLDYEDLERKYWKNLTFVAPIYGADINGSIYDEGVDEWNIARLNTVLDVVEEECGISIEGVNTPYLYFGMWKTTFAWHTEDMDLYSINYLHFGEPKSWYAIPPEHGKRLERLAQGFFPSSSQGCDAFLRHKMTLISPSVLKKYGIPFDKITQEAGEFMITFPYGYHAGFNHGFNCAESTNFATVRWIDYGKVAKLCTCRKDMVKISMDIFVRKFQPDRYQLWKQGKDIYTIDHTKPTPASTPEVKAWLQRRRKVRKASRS
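System: N-terminal GST-fused human GASC-1 (KDM4C) fragment, residues 2-372 / Amount: 10 nM GST-KDM4C in enzyme reaction / Also added: H3K9me3 peptide with Fe(II)/2OG / Times: 30 min demethylation and 1 h detection at room temperature / Signal: LANCE TR-FRET / Read-out basis: Fall in 671/618 emission ratio as inhibition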
IDH1 R132H inh – blocks human IDH1 R132H reductase activity; O75874; diaphorase/resazurin fluorescence, 60 min; inhibition, % at 10 µM; 70,000 compounds, 0.18% hits; AID 624101; in the data active means inhibition above about 34%; inconclusive means no clear call, values can overlap the other calls; inactive means below about 11%;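 further: 0% = DMSO and 100% = no enzyme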
T cruzi growth-2 – inhibitors of T. cruzi proliferation; inhibition, % at 8.35 µM; shares compounds with T cruzi growth-1; T. cruzi beta-gal in NIH3T3, GalScreen luminescence, 90 h; 5,600 compounds, 72% hits;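 active means mean replicate inhibition above about 95% and at least 55% of replicates individually reaching it, limit read from the data; inconclusive means only one of the two criteria is met; inactive means neither criterion is met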
T cruzi growth-3 – blocks T. cruzi growth in NIH3T3 host cells; T. cruzi beta-gal in NIH3T3, GalScreen luminescence, 90 h; inhibition, % at 2.09 µM; shares compounds with T cruzi growth-1; 5,600 compounds, 21% hits;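 active means mean inhibition above about 95%, with at least 55% of replicates also reaching it, limit read from the data; inconclusive means meets just one of the two conditions; inactive means meets neither condition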;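 further: plate controls were neutral control median for no effect and positive control median for full effect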
3T3 cytotox – NIH/3T3 (mouse) viability loss. 5,600 compounds, 14% hits. cytotoxicity (signal decrease), % at 8.35 µM. shares compounds with T cruzi growth-1. NIH/3T3 viability, CellTiter-Glo ATP luminescence, 90 h;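 active means mean signal decrease across replicates above about 35% based on untreated-well scatter, with enough replicates individually passing, limit read from the data; inconclusive means no rule stated though some were filed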;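 further: 0% = median of neutral control wells and 100% = median of positive control wells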
NIH3T3 tox 2 – cytotoxicity in mouse NIH/3T3 fibroblasts; inhibition, % at 24.9 µM; NIH/3T3 viability, CellTiter-Glo ATP luminescence, 90 h; shares compounds with T cruzi growth-1; 5,600 compounds, 56% hits; AID 651744;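 active means mean loss of cell viability signal at or above a set limit, and enough replicates individually reaching it; inconclusive means meets only the mean limit or only the replicate share; inactive means meets neither condition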;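 further: 0% = median of neutral control wells and 100% = median of positive control wells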
The depositor's hits bear a star.

For O=C(C[C@@H]1C[C@H]2c3cc(NC(=O)C4CCOCC4)ccc3O[C@H]2[C@@H](CO)O1)NCc1ccc(Oc2ccccc2)cc1 the results were T cruzi growth-1 29, KDM4C inh -3 and IDH1 R132H inh 1.
`COc1ccc(S(=O)(=O)Nc2ccc3c(c2)C(=O)N([C@@H](C)CO)C[C@@H](C)[C@@H](CN(C)S(=O)(=O)c2ccc(C)cc2)OCCCC[C@@H](C)O3)cc1` gave KDM4C inh -1.
For COc1ccc([N+](=O)[O-])cc1NC(=O)CN(c1ccc(I)cc1)S(C)(=O)=O the results were IDH1 R132H inh 0.
For C[C@@H]1CN([C@@H](C)CO)C(=O)c2cc(NC(=O)Nc3ccc4c(c3)OCO4)ccc2O[C@@H](C)CCCCO[C@@H]1CN(C)S(=O)(=O)c1ccc(Cl)cc1 the results were T cruzi growth-1 48 and KDM4C inh 1.
`C[C@@H]1CN([C@@H](C)CO)S(=O)(=O)c2ccc(/C=C/c3ccccc3)cc2O[C@@H]1CN(C)C(=O)Nc1ccc(F)cc1` gave T cruzi growth-1 123*, KDM4C inh -5, IDH1 R132H inh 1, T cruzi growth-2 102*, T cruzi growth-3 104*, 3T3 cytotox 32 and NIH3T3 tox 2 48*.
COc1cccc(S(=O)(=O)N(C)C[C@@H]2Oc3ncc(-c4cc5ccccc5o4)cc3C(=O)N([C@H](C)CO)C[C@@H]2C)c1 was read as T cruzi growth-1 109*, KDM4C inh -4, IDH1 R132H inh 0, T cruzi growth-2 104*, T cruzi growth-3 73, 3T3 cytotox 39* and NIH3T3 tox 2 16.
`C[C@H]1CN([C@@H](C)CO)C(=O)c2cc(-c3ccncc3)cnc2O[C@@H]1CN(C)Cc1ccc(Oc2ccccc2)cc1` gave T cruzi growth-1 98*, KDM4C inh -3, IDH1 R132H inh -4, T cruzi growth-2 105*, T cruzi growth-3 78, 3T3 cytotox 33 and NIH3T3 tox 2 104*.
`COc1ccc2c3c(n(C)c2c1)[C@@H](CO)N(CC1CC1)CC31CCN(S(=O)(=O)c2cn(C)cn2)CC1` gave KDM4C inh -1.
Screening CS(=O)(=O)N(CC(=O)Nc1ccccc1C(=O)N1CCCC1)c1cccc(F)c1 returned IDH1 R132H inh 0.
Screening CC(C)NC(=O)N(C)C[C@@H]1Oc2ccc(NC(=O)Cc3cn(C)c4ccccc34)cc2CC(=O)N([C@H](C)CO)C[C@H]1C returned T cruzi growth-1 -28, KDM4C inh 1 and IDH1 R132H inh -1.
Screening O=C(C1CCC1)N1CCCCN2[C@H](C1)[C@H](c1ccc(-c3ccncc3)cc1)[C@@H]2CO returned T cruzi growth-1 55 and KDM4C inh -1.
For C[C@@H]1CN([C@H](C)CO)C(=O)Cc2cc(NS(=O)(=O)c3ccc(F)cc3)ccc2O[C@@H]1CN(C)Cc1ccccc1 the results were T cruzi growth-1 88, KDM4C inh 0 and IDH1 R132H inh 1.
C[C@H]1CN([C@@H](C)CO)S(=O)(=O)c2ccc(C3=CCCCC3)cc2O[C@@H]1CN(C)Cc1ccncc1 was read as T cruzi growth-1 121*, KDM4C inh 0, IDH1 R132H inh 6, T cruzi growth-2 96*, T cruzi growth-3 97*, 3T3 cytotox 53* and NIH3T3 tox 2 102*.
O=C(c1ccccn1)N1CC[C@H]2[C@H](CO)Nc3ccc(-c4ccc(F)cc4)cc3[C@H]21 was read as T cruzi growth-1 inconclusive, KDM4C inh -1, T cruzi growth-2 108*, T cruzi growth-3 98*, 3T3 cytotox 1 and NIH3T3 tox 2 29*.
Screening CC(C)CC#Cc1ccc2c(c1)O[C@@H](CN(C)Cc1cncnc1)[C@@H](C)CN([C@@H](C)CO)S2(=O)=O returned T cruzi growth-1 70, KDM4C inh 0 and IDH1 R132H inh 1.
Cc1cc(OCc2nc3ccccc3s2)ccc1NC(=O)Nc1cccc(Cl)c1 was read as IDH1 R132H inh 0.
Screening CC(C)CC#Cc1cnc2c(c1)C(=O)N([C@H](C)CO)C[C@H](C)[C@@H](CN(C)Cc1cncnc1)O2 returned T cruzi growth-1 14, KDM4C inh 0 and IDH1 R132H inh 0.
For O=C(CSc1nc2ncccc2[nH]1)Nc1ccccc1Cl the results were IDH1 R132H inh 1.
For COc1cccc(NC(=O)N(C)C[C@@H]2Oc3ncc(C#Cc4ccccc4)cc3C(=O)N([C@@H](C)CO)C[C@H]2C)c1 the results were T cruzi growth-1 118*, T cruzi growth-2 111*, T cruzi growth-3 103*, 3T3 cytotox 6 and NIH3T3 tox 2 3.
Screening CN1C(=O)c2cccc(NC(=O)C3COc4ccccc4O3)c2C1=O (stereo unspecified) returned IDH1 R132H inh -1.
Screening CN(Cc1nc(-c2ccccc2)no1)S(=O)(=O)c1ccccc1 returned IDH1 R132H inh 0.
`COc1ccc(-c2ccc([C@H]3[C@H](C#N)N(C(=O)c4cccc(F)c4)[C@H]3CO)cc2)cc1` gave T cruzi growth-1 106*, KDM4C inh -2, T cruzi growth-2 101*, T cruzi growth-3 111*, 3T3 cytotox 5 and NIH3T3 tox 2 22.
COc1ccc(-c2ccccc2[C@H]2[C@@H](C#N)N(C(=O)NC3CCCC3)[C@H]2CO)cc1 was read as KDM4C inh 1.
O=C(NC1CCCC1)N1CCCCN2[C@H](CO)[C@@H](c3ccc(/C=C/c4ccccc4)cc3)[C@@H]2C1 was read as T cruzi growth-1 107*, KDM4C inh -3, T cruzi growth-2 100*, T cruzi growth-3 101*, 3T3 cytotox 20 and NIH3T3 tox 2 104*.
`Cc1ccc(C(C)C)c(OCc2ccc(C(=O)Nc3sc4c(c3C#N)CCCC4)o2)c1` gave IDH1 R132H inh 0.
For Cc1ccc(S(=O)(=O)N(C)C[C@H]2OCCCC[C@@H](C)Oc3ccc(NS(=O)(=O)c4ccccc4)cc3C(=O)N([C@@H](C)CO)C[C@H]2C)cc1 the results were T cruzi growth-1 inconclusive, KDM4C inh -2, T cruzi growth-2 109*, T cruzi growth-3 74, 3T3 cytotox -6 and NIH3T3 tox 2 -2.
`CN(C)C(=O)c1cccc(-c2ccc3c(c2)[C@@H]2[C@@H](CCN2C(=O)c2cnccn2)[C@H](CO)N3)c1` gave T cruzi growth-1 105*, KDM4C inh 0, T cruzi growth-2 97*, T cruzi growth-3 62, 3T3 cytotox -22 and NIH3T3 tox 2 -14.
COc1ccc2c3c([nH]c2c1)[C@@H](CO)N(C(=O)c1cnccn1)CC31CCN(C(=O)c2cnccn2)CC1 was read as KDM4C inh 1.

Screening data: PubChem BioAssay, Broad Institute
